Data set [1] has as its system Plasma. Nature of the data set: Drug level in Sprague-Dawley rat plasma treated with RM-5061 at 10 to 75 mg/kg administered via oral gavage qd for 28 consecutive days. In kind it is ADME, organism-based. To be noted: in vivo. An outline of the steps:
(§1)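 In a sub-acute study, Sprague-Dawley rats were dosed once daily for 28 consecutive days at 10, 30 or 75 mg/kg, given as a yellow suspension. There were four groups of up to 30 rats each (15M/15F) to assess systemic exposure.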

The test system of data set [2] is Plasma. Nature of the data set: Elimination half life in Sprague-Dawley rat assessed as tizoxanide-glucuronide level in plasma at 10 to 75 mg/kg administered via oral gavage qd for 28 consecutive days. Particulars: in vivo. In kind it is ADME, organism-based. The method in brief:
as §1

A further data set concerns Canis familiaris. Nature of the data set: Drug level in Beagle dog plasma treated with RM-5061 up to 25 mg/kg administered orally as gelatin capsule once daily for 28 days measured on day 1 and 29. In kind it is ADME, organism-based, Canis lupus familiaris. To be noted: in vivo, po, 672 h. The method in brief:
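Beagle dogs received the drug orally in a single gelatin capsule at 5, 15 or 25 mg/kg once daily for 28 consecutive days in a sub-acute toxicity study assessing systemic exposure.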

Data set [3] concerns Plasma. Nature of the data set: Drug level in Sprague-Dawley rat plasma treated with RM5064 at 30 mg/kg, po administered as single dose. In kind it is ADME, organism-based. To be noted: in vivo. The method in brief:
(§2)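 Rats in groups of three received one compound as a single oral dose (30 mg/kg) or a single intravenous injection (6 mg/kg), with four compounds studied separately. Serial blood samples were drawn at 5, 10, 15 and 30 min and at 1, 2, 4, 8, 23 and 24 h post-dose. Plasma parent drug and metabolites were quantified and PK parameters were derived.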

The subject of data set [4] is Rattus norvegicus. The data set can be described thus: Drug level in Sprague-Dawley rat treated with RM5038 at 6.4 mg/kg, iv measured at 0.25 to 1 hrs post dose. In kind it is ADME, organism-based. Particulars: in vivo.
The test system of data set [5] is Rattus norvegicus. The data set can be described thus: Drug level in Sprague-Dawley rat treated with RM5064 at 6.4 mg/kg, iv measured at 0.25 to 1 hrs post dose. To be noted: in vivo. In kind it is ADME, organism-based.
Data set [6] deals with Plasma. The data set can be described thus: Drug level in Sprague-Dawley rat plasma treated with RM5038 at 6 mg/kg, iv administered as single dose. In kind it is ADME, organism-based. To be noted: in vivo. The method in brief: as §2
The test system of data set [7] is Rattus norvegicus. Nature of the data set: Elimination half life in Sprague-Dawley rat assessed as RM-4848 level in plasma at 30 mg/kg, po administered as single dose. In kind it is ADME, organism-based. Particulars: in vivo. The method in brief: as §2
Data set [8] deals with Rattus norvegicus. The data set can be described thus: Cmax in Sprague-Dawley rat assessed as RM-4848 level in plasma at 30 mg/kg, po administered as single dose. In kind it is ADME, organism-based. On the set-up: dose 30 mg/kg, route oral. To be noted: in vivo. The method in brief:
as §2

Data set [9] concerns Rattus norvegicus. Nature of the data set: AUC (0 to t) in Sprague-Dawley rat assessed as RM-4848 level in plasma at 30 mg/kg, po administered as single dose. In kind it is ADME, organism-based. Particulars: in vivo. The method in brief:
as §2

The test system of data set [10] is Rattus norvegicus. The data set can be described thus: Cmax in Sprague-Dawley rat assessed as RM-4848-glucuronide level in plasma at 30 mg/kg, po administered as single dose. To be noted: in vivo. In kind it is ADME, organism-based. The arrangement: dose 30 mg/kg, route oral. An outline of the steps:
as §2

The subject of data set [11] is Rattus norvegicus. The data set can be described thus: AUC (0 to t) in Sprague-Dawley rat assessed as RM-4848-glucuronide level in plasma at 30 mg/kg, po administered as single dose. Particulars: in vivo. In kind it is ADME, organism-based. The method in brief:
as §2

In data set [12] the test system is Rattus norvegicus. Nature of the data set: Elimination half life in Sprague-Dawley rat assessed as RM-4848-glucuronide level at 30 mg/kg, po administered as single dose. In kind it is ADME, organism-based. Particulars: in vivo. An outline of the steps: as §2
The test system of data set [13] is Rattus norvegicus. The data set can be described thus: Oral bioavailability in Sprague-Dawley rat assessed as RM-4848 level in plasma at 30 mg/kg administered as single dose. To be noted: in vivo. In kind it is ADME, organism-based. An outline of the steps: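 Groups of three rats received a single oral dose (30 mg/kg) or intravenous dose (6 mg/kg), with serial blood sampling from 5 min to 24 h. Absolute bioavailability came from the AUC after oral versus intravenous dosing, with the AUC corrected for dose to 30 mg/kg.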

The test system of data set [14] is Rattus norvegicus. Nature of the data set: Cmax in Sprague-Dawley rat assessed as RM-4848 level in plasma at 6 mg/kg, iv administered as single dose. The arrangement: dose 6 mg/kg, route intravenous. To be noted: in vivo. In kind it is ADME, organism-based. The method in brief: as §2
For data set [15], the system named is Rattus norvegicus. The data set can be described thus: AUC (0 to t) in Sprague-Dawley rat assessed as RM-4848 level in plasma at 6 mg/kg, iv administered as single dose. In kind it is ADME, organism-based. Particulars: in vivo. An outline of the steps: as §2
Data set [16] has as its system Rattus norvegicus. The data set can be described thus: Cmax in Sprague-Dawley rat assessed as RM-4848-glucuronide level at 6 mg/kg, iv administered as single dose. To be noted: in vivo. In kind it is ADME, organism-based. The arrangement: dose 6 mg/kg, route intravenous. An outline of the steps:
as §2

For data set [17], the system named is Rattus norvegicus. The data set can be described thus: AUC (0 to t) in Sprague-Dawley rat assessed as RM-4848-glucuronide level at 6 mg/kg, iv administered as single dose. In kind it is ADME, organism-based. Particulars: in vivo. The method in brief:
as §2

For data set [18], the system named is Plasma. Nature of the data set: Drug metabolism in Sprague-Dawley rat assessed as RM-4848 formation in plasma at 30 mg/kg, po administered as single dose measured at 0.083 to 4 hrs post dose. To be noted: in vivo. In kind it is ADME, organism-based. The method in brief:
as §2

For data set [19], the system named is Plasma. The data set can be described thus: Drug metabolism in Sprague-Dawley rat assessed as RM-4848-glucuronide formation in plasma at 30 mg/kg, po administered as single dose. In kind it is ADME, organism-based. To be noted: in vivo. An outline of the steps: as §2
Data set [20] concerns Rattus norvegicus. The data set can be described thus: Tmax in Sprague-Dawley rat assessed as RM-4848 level in plasma at 6.2 mg/kg, iv. Particulars: in vivo. In kind it is ADME, organism-based. The method in brief:
(§3)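 Rats in groups of three got a single oral dose (30 mg/kg) or a single intravenous injection (6 mg/kg). Serial blood samples were taken at 5, 10, 15 and 30 min and at 1, 2, 4, 8, 23 and 24 h post-dose for plasma drug and glucuronide levels. Bioavailability came from oral versus intravenous AUC after dose correction to 30 mg/kg.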

Data set [21] relates to Rattus norvegicus. The data set can be described thus: Tmax in Sprague-Dawley rat assessed as RM-4848-glucuronide level in plasma at 6.2 mg/kg, iv. In kind it is ADME, organism-based. Particulars: in vivo. An outline of the steps: as §3
In data set [22] the test system is Rattus norvegicus. Nature of the data set: Tmax in Sprague-Dawley rat assessed as RM4848-glucuronide level in plasma at 30 mg/kg, po administered as single dose. In kind it is ADME, organism-based. Particulars: in vivo. The method in brief:
as §3

The subject of data set [23] is Rattus norvegicus. The data set can be described thus: Elimination half life in Sprague-Dawley rat assessed as RM-4848 level in plasma at 6.2 mg/kg, iv. In kind it is ADME, organism-based. Particulars: in vivo.
Data set [24] has as its system Plasma. The data set can be described thus: Drug metabolism in Sprague-Dawley rat assessed as RM-4848-glucuronide formation in plasma at 6.2 mg/kg, iv at 0.083 hrs post dose. In kind it is ADME, organism-based. To be noted: in vivo.
The test system of data set [25] is Rattus norvegicus. The data set can be described thus: Elimination half life in Sprague-Dawley rat assessed as RM-4848-glucuronide level at 6.2 mg/kg, iv. In kind it is ADME, organism-based. Particulars: in vivo.
Data set [26] concerns Rattus norvegicus. Nature of the data set: Drug level in Sprague-Dawley rat treated with Nitazoxanide at 6 mg/kg, iv measured at 0.7 to 2.1 hrs post dose. In kind it is ADME, organism-based. Particulars: in vivo.
Data set [27] relates to Plasma. The data set can be described thus: Elimination half life in Sprague-Dawley rat assessed as tizoxanide level in plasma at 10 to 75 mg/kg administered via oral gavage qd for 28 consecutive days. In kind it is ADME, organism-based. Particulars: in vivo. An outline of the steps: as §1

For `O=C(Nc1ncc([N+](=O)[O-])s1)c1ccccc1O[C@@H]1O[C@H](C(=O)O)[C@@H](O)[C@H](O)[C@H]1O`, the Drug metabolism result with Plasma [1] and in the data set on Canis familiaris was “Metabolite_Detected” each time. For the same compound, the beta t1/2 in the data set with Plasma [2] lay in the range of 1.5 to 11 h.
For the compound `O=C(Nc1ncc(Cl)s1)c1ccccc1O[C@@H]1O[C@H](C(=O)O)[C@@H](O)[C@H](O)[C@H]1O`, the Drug metabolism entry in the data set with Plasma [3], in the data set on Rattus norvegicus [4], with Rattus norvegicus [5] and with Plasma [6] was “Metabolite_Detected” each time.
Turning to `CC(C)(C)[C@H](N)C(=O)Oc1ccccc1C(=O)Nc1ncc(Cl)s1.Cl`, the beta t1/2 was 1.4 to 2.6 h in the data set with Rattus norvegicus [7], 3.43 h with Rattus norvegicus [12], 0.91 h with Rattus norvegicus [23] and 3.15 h in the data set on Rattus norvegicus [25]. For the same compound, the Cmax in the data set on Rattus norvegicus [8] came out at 622 ng/mL; in the data set with Rattus norvegicus [10], 7290 ng/mL; in the data set on Rattus norvegicus [14], 2650 ng/mL; in the data set with Rattus norvegicus [16], 5570 ng/mL. The AUCt worked out at 715 ng·h/mL in the data set on Rattus norvegicus [9], 19400 ng·h/mL with Rattus norvegicus [11], 631 ng·h/mL in the data set on Rattus norvegicus [15] and 7610 ng·h/mL in the data set on Rattus norvegicus [17]. In addition, in the data set on Rattus norvegicus [13], the F was 23%. Moreover, the Drug metabolism result in the data set with Plasma [18], with Plasma [19] and with Plasma [24] was “Metabolite_Detected” in each case. Besides, the Tmax is 4.98 min in the data set with Rattus norvegicus [20], 0.25 to 0.5 h with Rattus norvegicus [21] and 0.5 h in the data set with Rattus norvegicus [22].
Take `O=C(Nc1ncc([N+](=O)[O-])s1)c1ccccc1O` [TIZOXANIDE]: the Drug metabolism entry in the data set with Rattus norvegicus [26], in the data set on Plasma [1] and in the data set on Canis familiaris was “Metabolite_Detected” in each case. In the data set on Plasma [27], the beta t1/2 fell in the range of 0.7 to 3.7 h.

These data come from ChEMBL document CHEMBL3997766, “Synthesis and pre-clinical studies of new amino-acid ester thiazolide prodrugs” (Eur J Med Chem, 2017).
